{"source": "ChEMBL document CHEMBL1122504", "about": "“Heterocyclic Quinones. 4. A new highly cytotoxic drug: 6,7-bis(1-aziridinyl)-5,8-quinazolinedione” (1983)", "key": {"P388 [1]": {"test_system": "P388", "assay": "MST of treated animal over control when administered at a dose of 15 mg/kg intravenously on Q01Dx01 treatment schedule", "assay_type": "functional, Mus musculus", "conditions": "route intravenous", "summary_of_the_method": "(§1)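 P388 leukaemia: DBA/2 mice inoculated with 10^6 cells on day 0; treatment began day 1 at the stated route and schedule. Drug was dissolved in 0.15 M NaCl saline. The read-out was median survival time (MST, days), with toxicity taken as survivors on day 5. T/C% = treated MST/control MST × 100; ≥125% is considered significant.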"}, "L1210 [2]": {"test_system": "L1210", "assay": "Median survival time of L1210 cell line after a dose of 10 mg/kg administered intraperitoneally on Q01Dx02 treatment schedule", "assay_type": "functional, Mus musculus", "conditions": "route intraperitoneal", "summary_of_the_method": "(§2)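 L1210 leukaemia: DBA/2 mice inoculated ip with 10^5 cells on day 0, with ip drug in 0.15 M NaCl saline on the stated schedule. The read-out was median survival time in days, with toxicity taken as survivors on day 5. T/C% = treated MST/control MST × 100; >125% is considered significant.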"}, "L1210 [3]": {"test_system": "L1210", "assay": "Number of survivors of L1210 cell line on day 5/ number of treated mice at a dose of 2 ip injection of 15 mg/kg on Q01Dx02 treatment schedule; 10/10", "assay_type": "functional, Mus musculus", "conditions": "route intraperitoneal"}, "L1210 [4]": {"test_system": "L1210", "assay": "Concentration that decreases the growth rate of the L1210 cells by 50% after 48 hr of culture", "assay_type": "functional", "conditions": "Mus musculus, L1210, 48 h; read-out: ID50 (the source's name)", "summary_of_the_method": "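L1210 leukemia cells cultured with increasing drug concentrations for 48 h at 37 °C under 5% CO2. Percentage inhibition of control growth was fitted by least-squares linear regression against log dose, and the concentration lowering control growth by 50% was estimated from the regression equation.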"}, "P388 [5]": {"test_system": "P388", "assay": "Median survival time of P388 lymphocytic leukemia cell line after a dose of 2.5 mg/kg administered intraperitoneally on Q01Dx09 treatment schedule", "assay_type": "functional, Mus musculus", "conditions": "route intraperitoneal", "summary_of_the_method": "as §1"}, "Salmonella typhimurium [6]": {"test_system": "Salmonella typhimurium", "assay": "Mutagenesis test was performed at 0.7 uM concentration in Salmonella Typhimurium TA 98", "assay_type": "functional, Salmonella enterica subsp. enterica serovar Typhimurium", "summary_of_the_method": "(§3)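 Salmonella typhimurium his auxotrophs TA98 and TA100 were tested by liquid suspension without metabolic activation. Overnight Oxoid nutrient broth cultures were subcultured, grown 2 h, then exposed to drug for 5 h. Cells were washed, resuspended to A650 2.50, and plated in top agar (0.6% agar, 0.6% NaCl). His+ revertants per plate were counted after 48 h at 37 °C; values are means of three assays.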"}, "P388 [7]": {"test_system": "P388", "assay": "MST of treated animal over control when administered at a dose of 5 mg/kg intraperitoneally on Q01Dx09 treatment schedule", "assay_type": "functional, Mus musculus", "conditions": "route intraperitoneal", "summary_of_the_method": "as §1"}, "Salmonella typhimurium [8]": {"test_system": "Salmonella typhimurium", "assay": "Mutagenesis test was performed at 20 uM concentration in Salmonella Typhimurium TA 100", "assay_type": "functional, Salmonella enterica subsp. enterica serovar Typhimurium", "summary_of_the_method": "as §3"}, "P388 [9]": {"test_system": "P388", "assay": "Number of survivors of P388 lymphocytic leukemia cell line on day 5/ number of treated mice at a dose of 1 i.v. injection of 15 mg/kg on Q01Dx01 treatment schedule; 10/10", "assay_type": "functional, Mus musculus", "conditions": "route intravenous"}, "Salmonella typhimurium [10]": {"test_system": "Salmonella typhimurium", "assay": "Mutagenesis test was performed at 0.7 uM concentration in Salmonella Typhimurium TA 100", "assay_type": "functional, Salmonella enterica subsp. enterica serovar Typhimurium", "summary_of_the_method": "as §3"}, "P388 [11]": {"test_system": "P388", "assay": "Number of survivors of P388 lymphocytic leukemia cell line on day 5/ number of treated mice at a dose of 3 ip injection of 10 mg/kg on Q04Dx03 treatment schedule; 10/10", "assay_type": "functional, Mus musculus", "conditions": "route intraperitoneal"}, "Sarcoma-180 [12]": {"test_system": "Sarcoma-180", "assay": "MST of treated animal over control when administered at a dose of 20 mg/kg intraperitoneally on Q01Dx01 treatment schedule in sarcoma 180 cell lines", "assay_type": "functional, Mus musculus", "conditions": "route intraperitoneal", "summary_of_the_method": "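Sarcoma 180: Swiss mice inoculated ip with 10^6 cells on day 0, with single ip injection of drug in 0.15 M NaCl saline. Median survival time was recorded in days, with toxicity taken as survivors on day 5. T/C% = treated MST/control MST × 100; >125% is considered significant.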"}, "P388 [13]": {"test_system": "P388", "assay": "Number of survivors of P388 lymphocytic leukemia cell line on day 5/ number of treated mice at a dose of 5 ip injection of 5 mg/kg on Q01Dx05 treatment schedule; 10/10", "assay_type": "functional, Mus musculus", "conditions": "route intraperitoneal"}, "B16": {"test_system": "B16", "assay": "Median survival time of […] melanocarcinoma cell line after a dose of 10 mg/kg administered intraperitoneally on Q01Dx01 treatment schedule", "assay_type": "functional, Mus musculus", "conditions": "route intraperitoneal", "summary_of_the_method": "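B16 melanocarcinoma: C57Bl/6 mice implanted sc with cell suspension on day 0; single ip dose in 0.15 M NaCl saline given on day 1. Median survival time was recorded in days, with toxicity taken as survivors on day 5. T/C% = treated MST/control MST × 100; >125% is considered significant.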"}, "P388 [14]": {"test_system": "P388", "assay": "Median survival time of P388 lymphocytic leukemia cell line after a dose of 10 mg/kg administered intraperitoneally on Q01Dx01 treatment schedule", "assay_type": "functional, Mus musculus", "conditions": "route intraperitoneal", "summary_of_the_method": "as §1"}, "P388 [15]": {"test_system": "P388", "assay": "Number of survivors of P388 lymphocytic leukemia cell line on day 5/ number of treated mice at a dose of 5 ip injection of 10 mg/kg on Q01Dx05 treatment schedule; 10/10", "assay_type": "functional, Mus musculus", "conditions": "route intraperitoneal"}, "L1210 [16]": {"test_system": "L1210", "assay": "Number of survivors of L1210 cell line on day 5/ number of treated mice at a dose of 5ip injection of 5 mg/kg on Q01Dx05 treatment schedule; 10/10", "assay_type": "functional, Mus musculus"}, "L1210 [17]": {"test_system": "L1210", "assay": "Median survival time of L1210 cell line after a dose of 2.5 mg/kg administered intraperitoneally on Q01Dx09 treatment schedule", "assay_type": "functional, Mus musculus", "conditions": "route intraperitoneal", "summary_of_the_method": "as §2"}, "Salmonella typhimurium [18]": {"test_system": "Salmonella typhimurium", "assay": "Mutagenesis test was performed at 60 uM concentration in Salmonella Typhimurium TA 100", "assay_type": "functional, Salmonella enterica subsp. enterica serovar Typhimurium", "summary_of_the_method": "as §3"}, "L1210 [19]": {"test_system": "L1210", "assay": "Median survival time of L1210 cell line after a dose of 15 mg/kg administered intraperitoneally on Q01Dx02 treatment schedule", "assay_type": "functional, Mus musculus", "conditions": "route intraperitoneal", "summary_of_the_method": "as §2"}, "P388 [20]": {"test_system": "P388", "assay": "Median survival time of P388 lymphocytic leukemia cell line after a dose of 2.5 mg/kg administered intravenously on Q01Dx01 treatment schedule", "assay_type": "functional, Mus musculus", "conditions": "route intravenous", "summary_of_the_method": "as §1"}, "Salmonella typhimurium [21]": {"test_system": "Salmonella typhimurium", "assay": "Mutagenesis test was performed at 0.3 uM concentration in Salmonella Typhimurium TA 98", "assay_type": "functional, Salmonella enterica subsp. enterica serovar Typhimurium", "summary_of_the_method": "as §3"}, "P388 [22]": {"test_system": "P388", "assay": "Median survival time of P388 lymphocytic leukemia cell line after a dose of 20 mg/kg administered perorally on Q01Dx07 treatment schedule", "assay_type": "functional, Mus musculus", "conditions": "route oral", "summary_of_the_method": "as §1"}, "Salmonella typhimurium [23]": {"test_system": "Salmonella typhimurium", "assay": "Mutagenesis test was performed at 40 uM concentration in Salmonella Typhimurium TA 100", "assay_type": "functional, Salmonella enterica subsp. enterica serovar Typhimurium", "summary_of_the_method": "as §3"}, "P388 [24]": {"test_system": "P388", "assay": "MST of treated animal over control when administered at a dose of 5 mg/kg intraperitoneally on Q01Dx05 treatment schedule", "assay_type": "functional, Mus musculus", "conditions": "route intraperitoneal", "summary_of_the_method": "as §1"}, "P388 [25]": {"test_system": "P388", "assay": "Median survival time of P388 lymphocytic leukemia cell line after a dose of 10 mg/kg administered intraperitoneally on Q04Dx03 treatment schedule", "assay_type": "functional, Mus musculus", "conditions": "route intraperitoneal", "summary_of_the_method": "as §1"}, "P388 [26]": {"test_system": "P388", "assay": "MST of treated animal over control when administered at a dose of 10 mg/kg intraperitoneally on Q01Dx01 treatment schedule", "assay_type": "functional, Mus musculus", "conditions": "route intraperitoneal", "summary_of_the_method": "as §1"}, "L1210 [27]": {"test_system": "L1210", "assay": "Number of survivors of L1210 cell line on day 5/ number of treated mice at a dose of 2ip injection of 10 mg/kg on Q01Dx02 treatment schedule; 10/10", "assay_type": "functional, Mus musculus"}, "P388 [28]": {"test_system": "P388", "assay": "MST of treated animal over control when administered at a dose of 15 mg/kg perorally on Q01Dx07 treatment schedule", "assay_type": "functional, Mus musculus", "conditions": "route oral", "summary_of_the_method": "as §1"}, "Sarcoma-180 [29]": {"test_system": "Sarcoma-180", "assay": "Number of survivors of sarcoma 180 cell line on day 5/ number of treated mice at a dose of 1 ip injection of 20 mg/kg on Q01Dx01 treatment schedule; 10/10", "assay_type": "functional, Mus musculus", "conditions": "route intraperitoneal"}, "P388 [30]": {"test_system": "P388", "assay": "MST of treated animal over control when administered at a dose of 10 mg/kg intraperitoneally on Q01Dx05 treatment schedule", "assay_type": "functional, Mus musculus", "conditions": "route intraperitoneal", "summary_of_the_method": "as §1"}}, "note": "Where “and” joins values, the source holds several entries; their conditions need not be identical. Identical values can stand only once."}
{"smiles": "O=C1C(N2CC2)=C(N2CC2)C(=O)c2ncncc21", "values": [{"measurement": "T/C", "setting": "P388 [1]", "value": "139% and 114%"}, {"measurement": "MST", "setting": "L1210 [2]", "value": 9, "unit": "days"}, {"measurement": "Toxicity Survivors", "setting": "L1210 [3]", "value": 10}, {"measurement": "IC50", "setting": "L1210 [4]", "value": "0.02 µg/mL and 80 nM"}, {"measurement": "MST", "setting": "P388 [5]", "value": 10.4, "unit": "days"}, {"measurement": "Revertants/plate", "setting": "Salmonella typhimurium [6]", "value": 101}, {"measurement": "T/C", "setting": "P388 [7]", "value": 148, "unit": "%"}, {"measurement": "Revertants/plate", "setting": "Salmonella typhimurium [8]", "value": 108}, {"measurement": "Toxicity Survivors", "setting": "P388 [9]", "value": 10}, {"measurement": "Revertants/plate", "setting": "Salmonella typhimurium [10]", "value": 94}, {"measurement": "Toxicity Survivors", "setting": "P388 [11]", "value": 10}, {"measurement": "T/C", "setting": "Sarcoma-180 [12]", "value": 110, "unit": "%"}, {"measurement": "Toxicity Survivors", "setting": "P388 [13]", "value": 10}, {"measurement": "MST", "setting": "B16", "value": 20.8, "unit": "days"}, {"measurement": "MST", "setting": "P388 [14]", "value": 9.5, "unit": "days"}, {"measurement": "Toxicity Survivors", "setting": "P388 [15]", "value": 10}, {"measurement": "Toxicity Survivors", "setting": "L1210 [16]", "value": 10}, {"measurement": "MST", "setting": "L1210 [17]", "value": 9.1, "unit": "days"}, {"measurement": "Revertants/plate", "setting": "Salmonella typhimurium [18]", "value": 501}, {"measurement": "MST", "setting": "L1210 [19]", "value": 9, "unit": "days"}, {"measurement": "MST", "setting": "P388 [20]", "value": 10.4, "unit": "days"}, {"measurement": "Revertants/plate", "setting": "Salmonella typhimurium [21]", "value": 84}, {"measurement": "MST", "setting": "P388 [22]", "value": 7.6, "unit": "days"}, {"measurement": "Revertants/plate", "setting": "Salmonella typhimurium [23]", "value": 461}, {"measurement": "T/C", "setting": "P388 [24]", "value": 138, "unit": "%"}, {"measurement": "MST", "setting": "P388 [25]", "value": 9.9, "unit": "days"}, {"measurement": "T/C", "setting": "P388 [26]", "value": 118, "unit": "%"}, {"measurement": "Toxicity Survivors", "setting": "L1210 [27]", "value": 10}, {"measurement": "T/C", "setting": "P388 [28]", "value": 100, "unit": "%"}, {"measurement": "Toxicity Survivors", "setting": "Sarcoma-180 [29]", "value": 10}, {"measurement": "T/C", "setting": "P388 [30]", "value": 84, "unit": "%"}]}
